proCasp3 act = procaspase-3 (human) activation | P42574 | recombinant procaspase-3 D3A, Ac-DEVD-pNA absorbance 405 nm | activation, % at 8.5 µM | actives 0.11% (n = 330,000);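 active = activation above the mean of all tested compounds plus 3 SD, cut at about 21% in these data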
Target sequence (P42574 whole entry D9A/D28A/D175A): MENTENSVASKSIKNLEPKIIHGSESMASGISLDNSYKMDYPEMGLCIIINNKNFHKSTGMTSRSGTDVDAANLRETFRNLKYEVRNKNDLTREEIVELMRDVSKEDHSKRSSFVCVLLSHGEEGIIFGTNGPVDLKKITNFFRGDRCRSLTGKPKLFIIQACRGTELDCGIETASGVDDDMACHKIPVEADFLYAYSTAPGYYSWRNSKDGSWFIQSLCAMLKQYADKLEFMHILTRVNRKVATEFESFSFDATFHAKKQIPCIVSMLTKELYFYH
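Compound: 8.5 µM single point, 0.8% DMSO / Material: Autoprocessing-dead procaspase-3 D3A mutant enzyme / Timing: 1 h preincubation plus 2 h reaction at 25 °C / Medium: Zinc-free HEPES/NaCl buffer with 0.01% Triton X-100 at pH 7.4 / Technique: 405 nm absorbance of p-nitroaniline, reads at 0 and 120 min / Repeats: one well per compound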
procasp7 counter = counter-screen: procaspase-7 (human) activation. P55210. actives 0.093% (n = 330,000). activation, % at 8.5 µM. AID 463210. recombinant procaspase-7, Ac-DEVD-pNA absorbance 405 nm; D23A/D198A/D206A triple mutant, cannot self-cleave; scale: DMSO 0, 5 µM enzyme 100;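 active = percent activation above the screen-wide mean plus 3 SD, cut at about 25% in these data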
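signal = Epi-absorbance of released pNA at 405 nm, two timepoints | assay system = Uncleavable procaspase-7 mutant enzyme | reagent = Ac-DEVD-pNA substrate, 400 µM as added | times = 1 h enzyme–compound preincubation and 2 h substrate reaction, both 25 °C | benchmarks = low DMSO alone, high DMSO plus 5 µM PC-7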
MPTP inh = permeability transition pore inhibition; inhibition, % at 10 µM; actives 1.4% (n = 360,000); isolated mouse mitochondria, Ca2+ swelling absorbance, 30 min;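 active = inhibition of 50% or more, scaled per plate between neutral and stimulator controls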
aDG glyco act = increases alpha dystroglycan glycosylation; activation, % at 10 µM; Pro5-aDG cells, alpha-DG glycosylation AlphaScreen (IIH6); 0% Pro5, 100% B10-LARGE cell signal; actives 0.22% (n = 360,000);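 active = activation of at least 8% versus controls, or a plate z-score of at least 8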;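 note: Pro5 are CHO cells carrying HIG-tagged alpha-DG that lacks glycosylation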
NR3A LBD binder = modulates the human NR3A ligand-binding domain; NR3A LBD differential scanning fluorimetry, Tm shift; 0% = protein alone, 100% = glycine-bound protein; Tm shift relative to glycine control, % at 25 µM; actives 2.5% (n = 340,000);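 active = melting temperature shift of at least 10% of the positive control shift, at one fixed dose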
Rh123 counter = Rhodamine 123 counter-screen of mitochondrial pore hits; actives 78% (n = 5,000); shares compounds with MPTP inh; isolated mitochondria, membrane potential, Rhodamine 123 fluorescence; inhibition, % at 10 µM; in the data active = inhibition above about 22%
MPTP swell DR = dose response confirmation of mitochondrial permeability transition pore inhibitors. AID 651561. shares compounds with MPTP inh. actives 58% (n = 780). IC50, µM. isolated mitochondria swelling, absorbance; in the data active = IC50 below about 20 µM
MPTP cs DR = counter-screen for mitochondrial permeability transition pore inhibitors, dose response. shares compounds with MPTP inh. AID 651564. actives 49% (n = 780). IC50, µM. isolated mitochondria counterscreen, fluorescence read-out; in the data active = IC50 below about 80 µM
A number is an active result; - = inactive; . = no result shown. This is a sample that favours compounds with a hit; in the whole collection about 3.7% have one here.

SMILES | proCasp3 act | procasp7 counter | MPTP inh | aDG glyco act | NR3A LBD binder | Rh123 counter | others
S=C(Nc1ccc(Br)cc1)NC1CCCCC1 | - | - | 97.2 | - | - | 99.1
CCN1C(=O)[C@H]2[C@@H](c3ccc(C)cc3)N[C@]3(CCCN(Cc4ccc(OC)cc4)C3=O)[C@H]2C1=O | . | . | - | - | . | .
O=C(Cc1ccc(Cl)cc1Cl)Nc1cccc(S(=O)(=O)Nc2ccccc2F)c1 | - | - | 65.3 | - | 25.6 | 58.1
O=C(Nc1ccc(Cl)c(Cl)c1)c1ccccc1 | - | - | - | - | - | .
S=C(Nc1cccc(Cl)c1)NC1CCCCC1 | - | - | 98.8 | - | - | 107.5
C[N+](C)(C)CCNC(=O)c1ccccc1 | . | . | - | - | . | .
CCCCCCOc1ccc(N2C(=O)CC(S/C(N)=N/N=C(\C)c3cccs3)C2=O)cc1 (configuration not stated) | - | - | - | - | - | .
CSc1ccccc1NC(=O)Nc1cccc(Cl)c1Cl | - | - | - | - | - | .
N#Cc1c(C(F)(F)F)cc(=O)n2c1[nH]c1ccccc12 | . | . | 92 | - | - | 94
Cc1cc(C(=O)CSc2n[nH]c(N)n2)c(C)n1-c1ccc(F)cc1 | - | - | - | - | - | .
COc1cc(OC)c(NS(=O)(=O)c2cc(C(=O)NCCCN3CCOCC3)ccc2C)cc1Cl | . | . | - | - | . | .
COc1ccc(NS(=O)(=O)c2ccc3c(c2)OCCO3)cc1OC | - | - | 85 | - | - | 86
CCOC(=O)c1cccc(OCC(O)CNCCOc2ccccc2F)c1 (configuration not stated) | - | - | 74.0 | - | - | - | MPTP swell DR=8.88;MPTP cs DR=-
CC(NC(=O)/C=C/c1ccc(Br)cc1)c1ccc(Cl)cc1 (configuration not stated) | - | - | 78 | - | - | 84
CC[C@H](C)[C@@H](C(=O)NCCCCCCCCCCC(=O)N1CCN(C(=O)OC(C)(C)C)CC1)n1cc(CCCCCNC(=O)OC(C)(C)C)nn1 | - | - | 86.8 | - | - | 22.1
C[C@@H]1CN([C@@H](C)CO)S(=O)(=O)c2ccc(Br)cc2O[C@H]1CN(C)C(=O)c1ccccc1F | . | . | - | - | . | .
O=C1CCC[C@@H]2[C@@H](Cc3ccccc3)[C@H](N3CCN(c4ccccc4)CC3)C[C@@H]3CCN1[C@@H]32 | . | . | - | - | - | .
CN(C)C=Nc1ccc([N+](=O)[O-])c2ccccc12 | . | . | - | - | . | .
CCCCN(CCCNC(=S)NCCCc1cnc[nH]1)c1ccc(Br)cn1 | . | . | - | - | . | .
CC(=O)Nc1ccc(S(=O)(=O)Nc2ccc3c(c2)OCCO3)cc1Cl | - | - | 79 | - | - | 58
O=S(NCc1ccco1)C12CC3CC(CC(C3)C1)C2 (configuration not stated) | - | - | - | - | - | .
Cc1cc(-n2c(C)cc(C(=O)CSc3ncnc4ccccc34)c2C)no1 | - | - | 97 | - | - | 88
Cc1ccc(CNC(=O)C(=O)NCC2OCCN2S(=O)(=O)c2ccc(Cl)cc2)cc1 (configuration not stated) | - | - | - | - | - | .
O=C1CN(C(=O)CN2CCN(S(=O)(=O)c3ccccc3)CC2)c2ccccc2N1 | . | . | - | - | . | .
CN(C)CCN1CCN(C2CN(Cc3ccccc3)S(=O)(=O)C2)CC1 (configuration not stated) | . | . | - | - | . | .
O=C(Nc1ccccc1)Nc1cc([N+](=O)[O-])ccc1F | - | - | 62.9 | - | 19.8 | 90.9
CC(C)(C)Cc1c(-c2ccc(C#N)cc2)nc2ccc(Cl)cn12 | . | . | - | - | . | .
Cc1nnc(SCC(=O)Nc2cccc(S(=O)(=O)N3CCCC3)c2)n1C1CC1 | . | . | - | - | . | .
Fc1ccccc1CNCCC(Cc1ccccc1)c1ccc2c(c1)OCO2 (configuration not stated) | - | - | 85 | - | - | - | MPTP swell DR=5.4;MPTP cs DR=16

Screening results (PubChem BioAssay)
